Laboratory results as given in publication PMC6661244 (Investigative Radiology, 2019).
“Also recorded” adds a separate entry of the source.

Tests used:
Osmolality = type: physicochemical; settings: 0.5-M solution; Guerbet measurements
Method in brief: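 Vapour-pressure osmometry on a 0.5 M solution, triplicate readings. The osmometer was calibrated before each use with 100, 290 and 1000 mOsm/kg H2O standards.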

[1] = Metabolism: HPLC analysis of plasma and urine samples; type: in vivo; settings: Beagle dogs, 0.2 mmol Gd/kg IV
Method in brief: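 Urine and plasma from Beagle dogs given a 153Gd-labelled test compound (0.2 mmol Gd/kg IV) were analysed by radio-HPLC. Separation used a C18 column at 4°C, with detection by a flow scintillation analyser.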

Viscosity = type: physicochemical; settings: 0.5 M
Method in brief: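 Cone-and-plate rotational rheometry (60 mm, 2° cone) on a 0.5 M solution at 37°C. Shear rate was recorded at applied stresses of 1–5 Pa, and viscosity was taken from the slope of stress versus shear rate.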

[2] = test system: hepatic colorectal metastases; settings: rats, 0.1 mmol Gd/kg intravenously, 9.4 T, compared with gadobutrol; cited from earlier work
[3] = Nuclear magnetic relaxation dispersion; type: physicochemical
[4] = type: physicochemical; settings: 2.5 mM GBCA and ZnCl2, phosphate buffer pH 7, 335 mM, 37°C, 0.47 T, up to 5 days

Osmolality at 37°C at marketed concentration (Osmolality)	Viscosity at 37°C (Viscosity)	Relaxivity r1 at 37°C ([3]; 3 T, in human serum, extrapolated from NMRD profiles)	r1 relaxivity (NMRD profile) ([3]; 300 MHz, ie, 7 T field, water, 37°C)	r1(t)/r1(t0) ratio over time in the presence of Zn^2+ and phosphate [4]	SMILES	Metabolites in plasma and urine samples (HPLC) [1]	Lesion enhancement [2]
843 mOsm/kg H2O	7.6 mPa·s	11.6 mM⁻¹ s⁻¹	10.68 mM⁻¹ s⁻¹	remained constant	O=C(CCC(C(=O)[O-])N1CCN(C(CCC(=O)NCC(O)CO)C(=O)[O-])Cc2cccc(n2)CN(C(CCC(=O)NCC(O)CO)C(=O)[O-])CC1)NCC(O)CO.[Gd+3] (centres unmarked) [Gadopiclenol, gadolinium chelate of 2,2′,2″-(3,6,9-triaza-1(2,6)-pyridinacyclodecaphane-3,6,9-triyl)tris(5-((2,3-dihydroxypropyl)amino)-5-oxopentanoic acid)]	No metabolites were found; also recorded: only unchanged gadopiclenol	significantly better lesions enhancement
				remained constant	CNC[C@H](O)[C@@H](O)[C@H](O)[C@H](O)CO.O=C([O-])CN1CCN(CC(=O)[O-])CCN(CC(=O)O)CCN(CC(=O)[O-])CC1.[Gd+3] [Gadoterate (Meglumine Salt), reference compound]		
